# Assay outcomes (PubChem)
# Hits are enriched below; roughly 2.1% of the tested compounds scored in any of these assays.
# Cardio protect = cardioprotection against H2O2-induced cell death, primary screen, uHTS, H9c2 cells, ATPLite luminescence. H9c2 cardiomyocytes, H2O2 injury protection, 2 h. protection from H2O2 cell death, % at 20 µM. 0.63% of 360,000 active. AID 588492, 2011;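 active = compounds giving at least 50% protection of heart cells from peroxide-induced death in the single-dose screen, raw or plate-pattern-corrected value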
# PfGluPho inh = PfG6PD enzyme inhibitors, primary screen, biochemical, fluorescence intensity, uHTS; inhibition, % at 20 µM; PfGluPho enzyme, NADPH resazurin-diaphorase fluorescence; 0.78% of 350,000 active; AID 504690, 2011;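 active = inhibition reaching at least a set limit at 20 µM in the primary screen, cut at about 59% in these data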
# Beta2AR agonist = beta2AR agonists driving receptor internalization, primary screen, cell-based, FAP fluorogen, flow cytometry; Beta-2 adrenergic receptor (Homo sapiens), P07550; Am2.2-beta2AR cells; response, % (concentration not given with the values); 0.43% of 340,000 active; AID 504454, 2011;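 active = response above a set limit, near 3 SD of response in nonfluorescent compounds, cut at about 42% in these data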
# aDG glyco act = activators of alpha-DG glycosylation, primary screen, uHTS, Pro5-aDG cells, AlphaScreen | alpha-DG glycosylation AlphaScreen (IIH6); 0% Pro5, 100% B10-LARGE cell signal | activation, % at 10 µM | 0.22% of 360,000 active;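 active = activation of at least 8% versus controls, or a plate z-score of at least 8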;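 note: Pro5 are CHO cells carrying HIG-tagged alpha-DG that lacks glycosylation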
# UCH37 inh = inhibitors of human UCH37 deubiquitinase, primary screen, biochemical, Ub-AMC cleavage, fluorescence | Ubiquitin carboxyl-terminal hydrolase isozyme L5 (Homo sapiens), Q9Y5K5 | purified proteasome/UCH37 | inhibition, % (test concentration not listed) | AID 588478, 2011 | 0.33% of 330,000 active;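 active = mean inhibition over replicate wells above about 20%, limit read from the data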
#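 System: Proteasome-associated human UCH37 deubiquitinase; Input: 0.15 nM proteasome in added enzyme buffer; Also added: Ub-AMC substrate from 1 µM stock; Incubation: 30 min compound-proteasome preincubation then 25 min substrate reaction, room temperature; Detection: fluorescence, ex 355 nm, em 460 nm; Read-out: % inhibition of Ub-AMC cleavage fluorescence; Benchmarks: no-proteasome and no-compound wells.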
# HKDC1 inhibitor = HKDC1 hexokinase inhibitors, primary screen, biochemical, fluorescence, uHTS | inhibition, % at 20 µM | Q2TB90 | recombinant HKDC1, G6PDH/diaphorase resazurin coupled fluorescence | 0.16% of 340,000 active;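 active = inhibition above about 35% when tested at 20 µM, limit read from the data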
# Target sequence (Q2TB90 whole entry, looked up): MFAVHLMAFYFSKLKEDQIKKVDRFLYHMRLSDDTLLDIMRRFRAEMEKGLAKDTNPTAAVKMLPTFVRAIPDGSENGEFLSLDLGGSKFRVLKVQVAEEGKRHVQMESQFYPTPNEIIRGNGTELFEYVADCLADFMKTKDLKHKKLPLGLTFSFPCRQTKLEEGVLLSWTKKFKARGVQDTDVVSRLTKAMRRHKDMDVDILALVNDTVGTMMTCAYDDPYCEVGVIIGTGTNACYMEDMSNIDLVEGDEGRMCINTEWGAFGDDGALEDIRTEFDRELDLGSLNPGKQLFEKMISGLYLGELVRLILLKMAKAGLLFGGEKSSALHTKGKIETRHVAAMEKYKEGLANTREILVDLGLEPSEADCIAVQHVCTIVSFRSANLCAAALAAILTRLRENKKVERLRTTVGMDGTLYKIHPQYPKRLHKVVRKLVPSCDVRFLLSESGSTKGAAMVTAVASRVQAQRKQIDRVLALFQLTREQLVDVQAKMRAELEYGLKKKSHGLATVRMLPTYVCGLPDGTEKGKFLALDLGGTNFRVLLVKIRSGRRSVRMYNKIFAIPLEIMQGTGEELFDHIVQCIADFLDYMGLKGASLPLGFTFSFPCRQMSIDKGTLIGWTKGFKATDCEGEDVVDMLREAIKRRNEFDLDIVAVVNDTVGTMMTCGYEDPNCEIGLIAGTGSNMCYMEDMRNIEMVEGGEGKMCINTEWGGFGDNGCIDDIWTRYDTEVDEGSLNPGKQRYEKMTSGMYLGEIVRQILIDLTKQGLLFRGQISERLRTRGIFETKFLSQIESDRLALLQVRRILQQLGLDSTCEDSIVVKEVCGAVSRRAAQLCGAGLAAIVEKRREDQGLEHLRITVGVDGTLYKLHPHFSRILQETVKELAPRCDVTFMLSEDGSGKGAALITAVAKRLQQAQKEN
#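 System: Recombinant HKDC1 hexokinase | Amount: HKDC1 at 5 µg/mL | Reagent: Glucose with 1 mM ATP | Doses: Single 20 µM dose | Incubation: Reaction time 90 min, room temperature, protected from light | Signal: Coupled resazurin fluorescence, excitation 525 nm, emission 613 nm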
# PfGluPho conf = PfG6PD inhibitors, hit retest, confirmation, biochemical, fluorescence intensity, single concentration | shares compounds with PfGluPho inh | recombinant PfGluPho, NADPH-diaphorase-resazurin fluorescence | inhibition, % at 20 µM | 34% of 2,400 active;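 active = inhibition of at least 50% at 20 µM in any single replicate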
# Diaphorase 10uM = diaphorase inhibitors and chemical oxidizers, confirmation, counter-screen for P. falciparum G6PD inhibitor project, biochemical, fluorescence intensity, 10 µM NADPH | inhibition, % at 20 µM | shares compounds with PfGluPho inh | 39% of 820 active | AID 504862, 2011 | diaphorase-coupled resazurin reduction, NADPH 10 uM;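 active = average inhibition reaching 50% or more with the compound at 20 µM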;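 note: resorufin red fluorescence formed as diaphorase reduces resazurin using NADPH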
# Diaph ctr 30uM = diaphorase inhibitors and chemical oxidizers, confirmation, counter-screen for P. falciparum G6PD inhibitor project, biochemical, fluorescence intensity, 30 µM NADPH; shares compounds with PfGluPho inh; Diaphorase/resazurin coupled assay, resorufin fluorescence; inhibition, % at 20 µM; 29% of 820 active; AID 504863, 2011;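 active = inhibition averaging 50% or more, tested at 20 µM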
# UCH37 reconfirm = retest of human UCH37 deubiquitinase inhibitors, confirmation, biochemical, Ub-AMC cleavage rate, fluorescence; shares compounds with UCH37 inh; Proteasome-bound UCH37; inhibition, % at 20 µM; 27% of 480 active; AID 624100, 2012;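 active = average inhibition over replicates above about 50%, so the earlier screening hit is confirmed, limit read from the data; inactive = the rest, counted as false positives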;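 note: based on cleavage rate fitted by regression over a 30 min kinetic read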
# aDG conf = alpha-DG glycosylation enhancers, retest, confirmation, single concentration, Pro5-aDG cells; shares compounds with aDG glyco act; IIH6 AlphaLISA; scaled to LARGE-overexpressing B10 cells as 100%; activation, % at 10 µM (by protocol); 17% of 600 active;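 active = activation of at least 7% in one or more replicates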;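 note: cells exposed to compound for two days before detection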
# A number is an active result; 0 = inactive; - = no result shown.
SMILES,Cardio protect,PfGluPho inh,Beta2AR agonist,aDG glyco act,UCH37 inh,HKDC1 inhibitor,UCH37 reconfirm,others
COc1cc(NC(=O)CC(C)=NNC(=O)c2ccccn2)c(OC)cc1Cl,-,-,-,-,0,-,-,
CCn1c(N)c(C(=O)NCc2ccc3c(c2)OCO3)sc1=S,0,73.6,0,0,0,0,-,PfGluPho conf=0
CC(C)Nc1nc(-c2ccccn2)nc(-c2ccccc2)c1C#N,0,0,0,8.8,-,0,-,aDG conf=0
Nc1ccc2c(c1)C(=O)C(=O)c1ccccc1-2,0,108,81,0,99,0,101,PfGluPho conf=89;Diaphorase 10uM=77;Diaph ctr 30uM=90
O=C1/C(=N\S(=O)(=O)c2cccs2)C([n+]2ccccc2)=C([O-])c2ccccc21,0,65,0,0,51,0,0,PfGluPho conf=0
O=C(CNC(=O)c1ccccc1F)NN=Cc1cc(Br)ccc1OCc1ccccc1,-,-,-,-,0,-,-,
CC(=NOC(=O)c1ccccc1)c1c(C)nc2cc(C)ccn12,-,-,-,-,0,-,-,
O=C(c1ccc2c(c1)N(Cc1ccccc1)C(=O)c1ccccc1S2)N1CCCC1,0,102,0,0,0,0,-,PfGluPho conf=72;Diaphorase 10uM=62;Diaph ctr 30uM=63
O=C(COC(=O)c1ccc([N+](=O)[O-])o1)NC1CCCC1,0,0,0,0,32,0,0,
COC(=O)c1ccc(CSC2=NC[C@@H]3[C@@H]4C(=O)N(C)C(=O)[C@@H]4[C@](C)(C(=O)OC)N23)cc1,0,0,0,0,0,0,-,
CS(=O)(=O)c1ccc(S(=O)CC(=O)OCc2ccccc2)c([N+](=O)[O-])c1 (stereo not drawn),0,0,44,0,44,0,0,
CC1Sc2ccc(C(=O)NCc3ccccn3)cc2NC1=O (stereo not drawn),0,60,0,5.5,0,0,-,PfGluPho conf=0;aDG conf=0
CC[C@@]1(C(=O)OC)N[C@H](CN(C)C(=O)c2ccc(C(C)(C)C)cc2)[C@@H]2C(=O)N(Cc3ccccc3)C(=O)[C@@H]21,0,0,0,0,0,0,-,
Cc1cc(C=NNC(=O)c2cccc(F)c2)c(C)n1-c1ccccc1,-,-,-,-,0,-,-,
CCCc1c(C(=O)NN=Cc2sccc2C)nnn1-c1nonc1N,-,-,-,-,0,-,-,
CC(C)(C)c1cc[n+](C2=C([O-])c3ccccc3C(=O)/C2=N\S(=O)(=O)c2cccs2)cc1,0,0,0,3.9,50,0,58,
C/C=C/c1ccc(OCCCNC2CCCC2)c(OC)c1,0,0,0,9.6,0,0,-,aDG conf=12
Cc1ccc(NC(=O)COC(=O)c2ccc([N+](=O)[O-])s2)c(C)c1,0,0,0,0,31,0,0,
Cc1cccnc1CCNC(=O)CCc1nnc(CCc2ccccc2)o1,0,0,0,3.3,0,0,-,aDG conf=0
CCCNS(=O)(=O)c1ccc(OCC(=O)NCCC2=CCCCC2)cc1,0,0,0,9.1,36,0,0,aDG conf=0
O=C1C2C3CCCC3=C3CCCC3C2C(=O)N1c1ccc(Cl)cc1 (stereo not drawn),0,0,0,0,63,0,75,
O=C(O)c1cccc(Nc2ncnc3c2cnn3-c2ccccc2)c1,0,0,0,0,0,0,-,
COc1ccc(NC(=S)Nc2ccc3nsnc3c2)cc1,0,89,0,7.8,40,0,0,PfGluPho conf=0
CC[N+](C)(CC)CC(O)COCC1COc2ccccc2O1 (stereo not drawn),0,0,0,4.6,0,0,-,aDG conf=0
CC(=O)OCC1OC(c2ccccc2)C(OC(C)=O)C(OC(C)=O)C1OC(C)=O (stereo not drawn),0,0,0,0,0,0,-,
SMILES,Cardio protect,PfGluPho inh,Beta2AR agonist,aDG glyco act,UCH37 inh,HKDC1 inhibitor,UCH37 reconfirm,others
Cc1ccc(NC(=O)c2oc3ccc(S(=O)(=O)N4CCOCC4)cc3c2C)cc1C,0,0,0,0,0,0,-,
CC(=O)N1c2ccccc2S(=O)(=O)c2c1ccc1ccccc21,0,0,0,13,0,0,-,aDG conf=0
COc1ccc(CCNCc2ccc(OCc3ccccc3)cc2)cc1,0,0,0,0,0,0,-,
CCOC(=O)CCC(C)=NN=C1SC(CC(=O)O)C(=O)N1c1ccccc1 (stereo not drawn),-,-,-,-,0,-,-,
CC(C)C(=O)NN=Cc1ccc(OCc2ccccc2)cc1,-,-,-,-,0,-,-,
CC(=NNC(=O)CSc1nc(C)cc(C)n1)c1cccc([N+](=O)[O-])c1,-,-,-,-,0,-,-,
CC(=NO)C(C)(C)Nc1ccc(Cl)cc1,-,-,-,-,0,-,-,
CC(C)Cc1nc2oc3c(Cl)ncnc3c2c2c1CCCC2,0,0,0,0,0,0,-,
O=C1C(Nc2ccc(O)cc2)=CC(=NS(=O)(=O)c2cccs2)c2ccccc21,-,-,-,-,75,-,0,
COc1cc(C(=O)NN=Cc2coc3ccccc3c2=O)cc(OC)c1OC,-,-,-,-,0,-,-,
CC(C)c1nc2oc3c(NCC4CCCO4)ncnc3c2c2c1CCC2 (stereo not drawn),0,0,0,0,0,0,-,
O=C(C=NO)Nc1ccccc1C(=O)O,-,-,-,-,0,-,-,
COc1cc(-c2cc(NC=O)c3ncc(-c4ccc(F)cc4)n3c2)cc(OC)c1OC,0,-,-,0,-,-,-,
N#C/C(=C\c1ccc(N2CCOCC2)o1)C(=O)Nc1ccc(O)cc1,0,0,0,0,29,0,0,
Brc1ccccc1OCCCCn1cnc2ccccc21,0,0,0,10,0,0,-,aDG conf=0
O=C(CSc1ncn[nH]1)Nc1ccccc1Sc1ccc(Cl)cc1,0,110,0,0,0,0,-,PfGluPho conf=68;Diaphorase 10uM=59;Diaph ctr 30uM=57
